Measurements of several laboratories.
Lines come from different studies, so protocols differ.
Target: Serine/threonine-protein kinase D1 (PRKD1, Homo sapiens, UniProt Q15139)
Sequence (Q15139 1-912, as in one of the studies): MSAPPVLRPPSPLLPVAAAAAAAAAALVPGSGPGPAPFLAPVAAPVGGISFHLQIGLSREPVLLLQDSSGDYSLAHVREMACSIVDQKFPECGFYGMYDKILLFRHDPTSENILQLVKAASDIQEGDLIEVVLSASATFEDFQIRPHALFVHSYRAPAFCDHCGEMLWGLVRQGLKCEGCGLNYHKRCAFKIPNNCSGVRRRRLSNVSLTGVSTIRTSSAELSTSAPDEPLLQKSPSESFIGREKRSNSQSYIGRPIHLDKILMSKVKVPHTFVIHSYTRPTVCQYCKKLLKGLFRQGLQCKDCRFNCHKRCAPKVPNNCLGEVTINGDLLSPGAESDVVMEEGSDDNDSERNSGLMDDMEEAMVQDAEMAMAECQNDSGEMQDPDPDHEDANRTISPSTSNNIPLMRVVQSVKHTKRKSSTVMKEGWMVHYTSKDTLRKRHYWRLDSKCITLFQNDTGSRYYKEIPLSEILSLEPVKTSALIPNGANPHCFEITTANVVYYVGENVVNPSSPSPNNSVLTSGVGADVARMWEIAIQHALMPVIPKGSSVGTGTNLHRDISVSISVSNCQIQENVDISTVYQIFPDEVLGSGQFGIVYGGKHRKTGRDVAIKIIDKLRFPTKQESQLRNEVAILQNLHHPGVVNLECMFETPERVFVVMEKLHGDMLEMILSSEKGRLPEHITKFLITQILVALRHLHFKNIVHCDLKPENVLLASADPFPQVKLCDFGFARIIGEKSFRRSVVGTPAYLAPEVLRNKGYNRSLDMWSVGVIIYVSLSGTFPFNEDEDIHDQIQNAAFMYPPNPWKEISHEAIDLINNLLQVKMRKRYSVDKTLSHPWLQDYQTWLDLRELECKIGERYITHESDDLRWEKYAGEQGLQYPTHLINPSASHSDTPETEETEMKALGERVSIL

The inhibition of `CNc1cccc2cc(C(=O)Nc3ccc(C(=O)O)cc3)c(=O)[nH]c12` is reported as -3.9% (enzyme activity, inhibitor; 10 µM).
With `COc1cc(/C=C/C(=O)CC(=O)/C=C/c2ccc(O)c(OC)c2)ccc1O` the activity vs control was 79% (enzyme activity, inhibitor; 1 µM).
`Cn1c(=O)n(-c2ccc(C(C)(C)C#N)cc2)c2c3cc(-c4cnc5ccccc5c4)ccc3ncc21` has a remaining activity of 107% (enzyme activity, inhibitor; 10 µM).
`O=C(NC[C@@H]1[C@H]2CN(C(=O)OCc3cc(C(F)(F)F)cc(C(F)(F)F)c3)C[C@@H]12)c1ccc2[nH]nnc2c1` has a remaining binding of 100% (cell-free assay, competition with immobilised ligand; 1 µM).
The remaining activity of `CC(C)(C)C(=O)c1sc(NC2CCCCC2)nc1N` is reported as 85% (enzyme activity, inhibitor; 10 µM).
The remaining binding of `Cc1nccc(COC(=O)N2C[C@@H]3[C@@H](CNC(=O)c4ccc5[nH]nnc5c4)[C@@H]3C2)n1` is reported as 100% (cell-free assay, competition with immobilised ligand; 1 µM).
For `CC(C)c1ccc(NC(=O)c2cccs2)c(-c2nc3ccccc3[nH]c2=O)c1`, the activity vs control was 97% (enzyme activity, inhibitor; 1 µM).
`Cc1ccc(C(=O)NCc2ccsc2)cc1C#Cc1cn(C(C)C)c2ncnc(N)c12` gave an activity vs control of 91% (enzyme activity, inhibitor; 1 µM).
With `Oc1cccc(-c2nc(N3CCOCC3)c3oc4ncccc4c3n2)c1` the remaining activity was 120% (enzyme activity, inhibitor; 10 µM).
The remaining binding of `CS(=O)(=O)NCC[C@H](NC(=O)c1cncc2c1cnn2-c1ccc(F)cc1)c1ccnc(S(C)(=O)=O)c1` is reported as 92% (cell-free assay, competition with immobilised ligand; 1 µM).
For `COc1cc2ncnc(Nc3ccc(Oc4ccccc4)c(C)c3C)c2cc1OC`, the inhibition was -3% (enzyme activity, inhibitor; 1 µM).
`CCN(CC)c1ccc(C2=NNC(=O)CC2C)cc1[N+](=O)[O-]` (stereo not shown) gave a remaining activity of 14% (enzyme activity, inhibitor; 10 µM).
With `CNC(=O)Nc1ccc2c(c1)[C@@]1(CC2)OC(=O)N(CC(=O)N(Cc2ccc(F)cc2)[C@@H](C)C(F)(F)F)C1=O` the remaining binding was 100% (cell-free assay, competition with immobilised ligand; 1 µM).
The inhibition of `Cn1cnc(Br)c1C1=CN(c2ncnc3[nH]cnc23)CCS1` is reported as 21.4% (enzyme activity, inhibitor, radiometric; 50 nM).
`FC(F)(F)Oc1cccc(-c2cnc3ccc(-c4ccncc4)nn23)c1` has an activity vs control of 106% (enzyme activity, inhibitor, radiometric; 1 µM).
`COc1cccc2c(NCc3ccccc3)nc(-n3c(N)nc4ccccc43)nc12` gave an inhibition of -20.7% (target engagement in cells, inhibitor, chemoproteomics; 20 mM).
`O=C1NC(=O)c2cc(Nc3ccc(F)cc3)c(Nc3ccc(F)cc3)cc21` gave a remaining signal of 92.2% (cell-free assay; 0.5 µM).
With `CNC(=O)c1cc(Oc2ccc(NC(=O)Nc3ccc(Cl)c(C(F)(F)F)c3)cc2)ccn1` the inhibition was 8% (enzyme activity, inhibitor; 0.3 µM).
`Cc1sc(C(=O)NC2COC2)cc1-n1cc(NC(=O)Nc2c(F)cccc2Cl)cn1` has a remaining activity of 93.3% (enzyme activity, inhibitor; 10 µM).
With `COc1cc2ncnc(Nc3ccc(F)c(Cl)c3)c2cc1OCCCN1CCOCC1` the remaining signal was 85.4% (cell-free assay; 0.5 µM).
The remaining binding of `Cc1c(NC(=O)c2cc(C(N)=O)nc3cc(F)ccc23)c(C(F)(F)F)nn1Cc1ccc(C(C)(C)C)cc1` is reported as 100% (cell-free assay, competition with immobilised ligand; 1 µM).
For `COc1cc(Nc2cnc(C#N)c(O[C@H](C)CN(C)C)n2)ncc1-c1cnn(C)c1`, the remaining activity was 106% (enzyme activity, inhibitor, radiometric; 1 µM).
`Nc1nc(NC2CCCCC2)sc1C(=O)c1ccccc1` has a remaining activity of 35% (enzyme activity, inhibitor; 10 µM).
`CC(C)(O)[C@H]1CC[C@H](Nc2ccc3ncc(-c4cccc(C(F)(F)F)c4)n3n2)CC1` has a remaining activity of 99.5% (enzyme activity, inhibitor; 1 µM).
For `CN(C(=O)c1ccccc1)c1cc(N(C)c2ccc3c(c2)CCc2ccc(C(=O)NCCN4CCOCC4)cc2C3=O)ccc1F`, the remaining binding was 86% (cell-free assay, competition with immobilised ligand; 1 µM).
`Cc1ccc(Nc2nccc(N(C)c3ccc4c(C)n(C)nc4c3)n2)cc1S(N)(=O)=O` has an inhibition of 9% (enzyme activity, inhibitor; 0.3 µM).
For `Cc1nc(Cc2cccc(C(F)(F)F)c2)sc1-c1ccc(C(N)=O)nc1`, the remaining binding was 93% (cell-free assay, competition with immobilised ligand; 1 µM).
With `CC(C)(C)c1nc2c(s1)c1nc(N)ncc1c1ccc(NS(=O)(=O)c3c(F)cccc3F)c(F)c12` the remaining activity was 93% (enzyme activity, inhibitor, radiometric; 1 µM).
`Nc1ncnc2occ(-c3ccc(NC(=O)Nc4cc(C(F)(F)F)ccc4F)cc3)c12` gave a remaining signal of 30% (cell-free assay, inhibitor; 20 µM).
`Cn1cncc1C1=CN(c2ncnc3[nH]cnc23)CCS1` gave an inhibition of 21.3% (enzyme activity, inhibitor, radiometric; 50 nM).
The inhibition of `CCCCNc1ncc2c(-c3ccc(F)cc3)nn(C[C@H]3CC[C@H](N)CC3)c2n1` is reported as 25% (target engagement in cells, inhibitor, chemoproteomics; 20 mM).
`O=c1nc(-c2ccccn2)sc2ccccc12` gave a remaining binding of 100% (binding, competition with immobilised ligand; 1 µM).
`O=C(Nc1cnn(-c2csc(C(=O)NC3COC3)c2)c1)Nc1ccccc1Cl` has a remaining activity of 114% (enzyme activity, inhibitor; 5 µM).
The remaining signal of `O=C1Nc2ccc(Cl)cc2C1=Cc1cc(Cl)c(O)c(Cl)c1` is reported as 91.5% (cell-free assay; 0.5 µM).
